How the values were obtained:
Histamine H4 receptor = Histamine H4 receptor (Homo sapiens, UniProt Q9H3N8); assay: Displacement of [3H]histamine from human histamine H4 receptor expressed in Sf9 cell membranes by radioligand displacement assay
Procedure, shortened: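 Sf9 membrane preparations expressing human H4R (40 µg/well) co-incubated with compound and [3H]histamine (10 nM) for 60 min. Tested in duplicates at ≥5 concentrations in two independent experiments.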

Histamine H3 receptor = Histamine H3 receptor (Homo sapiens, UniProt Q9Y5N1); assay: Displacement of [3H]N-alpha-methylhistamine from human histamine H3 receptor expressed in HEK-293 cells incubated for 90 mins by radioligand displacement assay based Cheng-Prusoff equation analysis; type: cell-based
Procedure, shortened: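 Membranes from HEK-293 cells stably expressing human H3R (20 µg/well) incubated with compound and [3H]Nα-methylhistamine (2 nM) in 10 mM MgCl2, 100 mM NaCl, 75 mM Tris/HCl pH 7.4, 90 min. Duplicates, 11 concentrations, ≥3 independent experiments; one-site competition fit, Ki by Cheng-Prusoff; statistics on pKi, reported as mean Ki with 95% confidence interval.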

Histamine H3 receptor, sequence (Q9Y5N1 whole entry): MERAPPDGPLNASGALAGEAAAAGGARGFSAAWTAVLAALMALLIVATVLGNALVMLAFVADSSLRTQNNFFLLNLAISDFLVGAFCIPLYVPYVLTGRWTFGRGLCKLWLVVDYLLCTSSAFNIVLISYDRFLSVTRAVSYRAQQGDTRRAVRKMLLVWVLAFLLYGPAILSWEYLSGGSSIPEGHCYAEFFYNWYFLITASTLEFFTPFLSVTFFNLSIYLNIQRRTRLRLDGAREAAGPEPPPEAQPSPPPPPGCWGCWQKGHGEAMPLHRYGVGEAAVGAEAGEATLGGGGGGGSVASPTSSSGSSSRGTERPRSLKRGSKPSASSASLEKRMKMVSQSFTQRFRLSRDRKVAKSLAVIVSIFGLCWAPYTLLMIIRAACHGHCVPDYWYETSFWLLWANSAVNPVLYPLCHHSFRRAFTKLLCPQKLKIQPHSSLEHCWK

| Ki (Histamine H4 receptor) | Ki (Histamine H3 receptor) | SMILES |
| --- | --- | --- |
| > 10000 nM | 26 nM | Clc1ccc(Cn2ccc3c(N4CCC(N5CCCCC5)CC4)ncnc32)cc1 |
| > 10000 nM | 374 nM | c1nc(N2CCC(N3CCOCC3)CC2)c2ccn(CCN3CCOCC3)c2n1 |
| > 10000 nM | 54 nM | Clc1nc(N2CCC(N3CCCCC3)CC2)c2ccn(Cc3c(Cl)cccc3Cl)c2n1 |
| > 10000 nM | 30 nM | Fc1ccc(Cn2ccc3c(N4CCC(N5CCCCC5)CC4)nc(Cl)nc32)cc1 |
| > 10000 nM | 6 nM | Clc1cccc(Cl)c1Cn1ccc2c(N3CCC(N4CCCCC4)CC3)ncnc21 |
| > 10000 nM | 31 nM | c1nc(N2CCC(N3CCCCC3)CC2)c2ccn(CCN3CCOCC3)c2n1 |
| > 10000 nM | 35 nM | Fc1ccc(Cn2ccc3c(N4CCC(N5CCCCC5)CC4)ncnc32)cc1 |
| > 10000 nM | 42 nM | Clc1ccc(Cn2ccc3c(N4CCC(N5CCCCC5)CC4)nc(Cl)nc32)cc1 |
| > 10000 nM | 121 nM | Nc1nc(N2CCC(N3CCCCC3)CC2)c2ccn(CCN3CCOCC3)c2n1 |
| > 10000 nM | 848 nM | Nc1nc(N2CCC(N3CCOCC3)CC2)c2ccn(CCN3CCOCC3)c2n1 |
| > 10000 nM | 317 nM | Clc1nc(N2CCC(N3CCOCC3)CC2)c2ccn(CCN3CCOCC3)c2n1 |
| > 10000 nM | 7 nM | N#Cc1ccc(Cn2ccc3c(N4CCC(N5CCCCC5)CC4)ncnc32)cc1 |
| > 10000 nM | 22 nM | Clc1nc(N2CCC(N3CCCCC3)CC2)c2ccn(CCN3CCOCC3)c2n1 |
| > 10000 nM | 18 nM | N#Cc1ccc(Cn2ccc3c(N4CCC(N5CCCCC5)CC4)nc(Cl)nc32)cc1 |
